The source of these data is PMC5395206 (Journal of chemical information and modeling, 2016).

One test addresses CB2 (Homo sapiens, UniProt P34972). Briefly: Radioligand competition binding assay, [3H]CP-55,940 displacement. The conditions noted are these: inhibition of [3H]CP-55,940 (3 nM) binding to CB2 membrane protein. In a few lines:
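CB2 membrane protein (5 μg) incubated with [3H]CP-55,940 (3 nM final) and serial dilutions of test compound. Compound was diluted in binding buffer with 10% DMSO and 0.4% methylcellulose. Incubation was 1 h at 30 °C with gentle shaking, then GF/B filtration and scintillation counting. Run in duplicate, reported as mean ± SEM; Ki from nonlinear regression.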
In general terms: In a radioligand displacement assay an active substance lowers the binding of a labelled ligand.

For the next test, the system named is human CB2 receptors. The test is described as follows: LANCE cAMP assay in CB2-transfected CHO cells. The format is cell-based. In a few lines: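 CHO cells stably transfected with wild-type human CB2, seeded at 2000 cells/well in RPMI-1640 with 1% dialyzed FBS, 25 mM HEPES and G-418, cultured overnight. Added cAMP antibody plus RO20-1724 (50 μM final) in DPBS/0.1% BSA, then test compound or forskolin (5 μM final). Incubated 45 min at RT, plus 1 h with detection reagent. TR-FRET read at ex 340/em 665 nm. ≥2 independent experiments in triplicate; EC50 from nonlinear regression.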

Test [1] relates to CB2 F197 replaced with valine. The conditions noted are these: cited from earlier work.
Setting [2] is: CHO cells expressing human CB2, forskolin-induced cAMP.

CB2, sequence (P34972 whole entry): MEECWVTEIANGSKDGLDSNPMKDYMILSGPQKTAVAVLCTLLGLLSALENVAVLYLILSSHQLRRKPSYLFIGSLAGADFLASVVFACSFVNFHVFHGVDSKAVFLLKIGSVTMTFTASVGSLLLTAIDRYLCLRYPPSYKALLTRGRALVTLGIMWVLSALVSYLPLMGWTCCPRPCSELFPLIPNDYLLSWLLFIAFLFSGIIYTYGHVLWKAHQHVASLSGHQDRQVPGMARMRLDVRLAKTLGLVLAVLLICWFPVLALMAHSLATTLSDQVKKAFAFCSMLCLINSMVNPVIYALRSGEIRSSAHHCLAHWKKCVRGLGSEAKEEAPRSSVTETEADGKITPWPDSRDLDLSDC

In general, Ki refers to a measure of affinity in units of concentration, obtained from inhibition or displacement. A lower Ki goes with tighter binding. `Cc1ccc(S(=O)(=O)N(CCc2ccccc2)S(=O)(=O)c2ccc(C)cc2)cc1` [NSC273940] yielded a Ki on CB2 of 195 nM.

On to `CCN(CC)CCCNc1cccc2ccc(OC)nc12.I` [NSC402300], for which the “Functional activity in LANCE cAMP assay” value is recorded as “inverse agonist” in the test with human CB2 receptors (at concentrations above 10 μM) and “neutral antagonist” in the test with human CB2 receptors (at concentrations below 10 μM). The same molecule came in with a Ki on CB2 of 398 nM.

For the molecule `Cc1ccc(S(=O)(=O)NC(CC(=O)OCc2ccccc2)C(=O)OCc2ccccc2)cc1` (stereo not shown) [NSC296950], in the test with human CB2 receptors (setting [2]), the “Functional activity in LANCE cAMP assay” value is listed as “inverse agonist”. The affinity on CB2, expressed as Ki, was 2360 nM.

In the case of `COc1ccc(C(=O)c2nc3ccccc3n2CC(=O)c2ccc(Cl)cc2)cc1` [NSC745454], at CB2, the Ki was found to be 1550 nM.

`Cc1ccc(OCc2c(COc3ccc(Cl)cc3)sc3ccc(Cl)cc23)cc1` [NSC162677]: the affinity at CB2, expressed as Ki, was 1550 nM.

On to `Cc1ccc(S(=O)(=O)N(Cc2ccc(Cl)cc2)S(=O)(=O)c2ccc(C)cc2)cc1` [NSC273936], for which the Ki at CB2 is 346 nM. This Ki lies about 4.5-fold lower than the previous one.

As to `CCCCCCC(C)(C)c1cc(O)c2c(c1)OC(C)(C)[C@@H]1CC=C(CO)C[C@@H]21` [hU-210], the “Effect of replacement of F197 with valine on association” value (“Effect of replacement of F197” for short) in test [1] was “no effect”.

Turning to `Cc1ccc(S(=O)(=O)N(CCc2ccc(Cl)cc2)S(=O)(=O)c2ccc(C)cc2)cc1` [NSC273939], the Ki at CB2 is 192 nM. This counts as sub-micromolar.

With `COC(=O)CCc1c(Cc2ccc[nH]2)[nH]c(C(=O)OCc2ccccc2)c1C` [NSC669611], the results for the “Functional activity in LANCE cAMP assay” value in the test on human CB2 receptors (setting [2]) and with human CB2 receptors (at concentrations below 10 μM) were “behaves similarly to NSC402300” and “neutral antagonist”, respectively. At CB2, this molecule displayed a Ki of 923 nM.

`Cc1ccc(C)c(NC(=O)CCC(=O)C(C#N)c2nc3ccccc3s2)c1` (stereo not shown) [NSC618804]: the Ki on CB2 was determined as 656 nM.

On to `CCCCC/C=C\C/C=C\C/C=C\C/C=C\CCCC(=O)NCCO` [AEA], for which the “Effect of replacement of F197” value in test [1] was “no effect”.

For `CCCCCCC(C)(C)c1ccc([C@@H]2C[C@H](O)CC[C@H]2CCCO)c(O)c1` [CP55940], the “Effect of replacement of F197” value in test [1] is “no effect”.

`CC1CN(CCOC(=O)Nc2ccc(Cl)cc2)CCN1C(C)(C)C` (stereo not shown) [NSC93299] had a Ki on CB2 of 2240 nM.

For the molecule `Cc1c(C(=O)c2cccc3ccccc23)c2cccc3c2n1[C@H](CN1CCOCC1)CO3` [WIN55,212-2], the “Decrease in binding affinity to CB2 on replacement of F197 with valine” value in test [1] is on record as 14 fold.
